Screens from PubChem BioAssay.
Rtt109 HAT inh = C. albicans Rtt109 histone acetyltransferase inhibition | purified Rtt109/Vps75, ThioGlo CoA-SH fluorescence, 4 h | AID 540336 | actives 0.16% (n = 330,000) | inhibition, % at 34.9 µM | Q5AAJ8;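 active means inhibition of at least 50% in every replicate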
HIV Env fusion = inhibitors of HIV Env-mediated cell fusion. HeLa-JRFL Env/CEM21 cell fusion, luciferase. inhibition, % at 12.3 µM. actives 1.1% (n = 360,000);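 active means mean replicate inhibition score of at least 50 and every replicate individually at or above 50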;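 further: 0% = plate neutral controls and 100% = maraviroc near 300 nM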
PglD DTNB = blocks C. jejuni PglD acetyltransferase activity; purified PglD enzyme, DTNB colorimetric CoA detection; AID 602405; actives 0.098% (n = 360,000); inhibition, % at 12.5 µM; in the data active means inhibition above about 16%, passing the limit was not always enough
SR-BI DiI-HDL act = SR-BI HDL lipid transfer activation. CHO ldlA[mSR-BI] cells, DiI-HDL uptake fluorescence, 3 h; 100 = double the neutral-control signal. activation, % at 12.5 µM. actives 0.096% (n = 320,000);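 active means mean replicate activation of at least 60% and every replicate at or above 60%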;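 further: 0% = median plate neutral-control signal and 100% = twice that signal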
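Test system: SR-BI-overexpressing, LDLR-lacking CHO cells; Medium: Ham's F12 with 0.5% BSA, HEPES 25 mM, pH 7.4; Schedule: 3 h, 37 °C; Technique: bottom-read fluorescence, 550/595 nm.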
Glyco luc inh = N-linked glycosylation inhibition | reporter increase, % at 12.5 µM | actives 0.23% (n = 360,000) | D54 ERlucT glycosylation luciferase reporter, 24 h; percent of 100 nM tunicamycin response | AID 588692;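 active means mean luciferase reporter signal, scaled so untreated is 0 and the glycosylation-blocking control 100, at or above a set limit in every replicate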;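 further: luciferase carries N-glycosylation sites so blocking glycosylation raises the light; 0% = median of neutral control wells and 100% = median of 100 nM tunicamycin wells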
SR-BI HDL uptake = blocks mouse SR-BI lipid uptake from DiI-HDL; Q61009; ldlA[mSR-BI] CHO cells, DiI-HDL uptake fluorescence, 3 h; inhibition, % at 12.5 µM; actives 0.96% (n = 320,000); AID 488896;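 active means mean replicate inhibition of at least 70% and a set share of replicates each scoring 70 or more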;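 further: 0% = median of neutral control wells and 100% = median of positive control wells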
Active calls of the source: *; ! = repeats disagree; [ ] = remark or other dose. Rows were chosen to be rich in hits. Some 1.9% of all compounds tested hit in one or more screens of this group.

For COc1ccc(CN(C)C[C@@H]2Oc3ccc(NC(=O)Nc4ccc(OC)cc4)cc3C(=O)N([C@@H](C)CO)C[C@@H]2C)cc1 the results were HIV Env fusion -17[16.7 µM] and PglD DTNB -1.
`CCCNC(=O)C[C@@H]1CC[C@@H]2[C@H](COC[C@H](O)CN2C(=O)Nc2ccccc2OC)O1` gave PglD DTNB -1.
COc1ccc(C(C(=O)NC2CCCCC2)N(C(=O)CCl)c2ccc(C)cc2)cc1 (stereo not given) was read as Rtt109 HAT inh 5, HIV Env fusion 56*, SR-BI DiI-HDL act 36, Glyco luc inh 17 and SR-BI HDL uptake -36.
CCC(C)(C)c1ccc(Oc2cccc(C(=O)O)c2)cc1 was read as Rtt109 HAT inh 1, HIV Env fusion -8, PglD DTNB 8, SR-BI DiI-HDL act 7, Glyco luc inh 1 and SR-BI HDL uptake -7.
Screening COc1cccc(-c2nn(C)c3sc(C(=O)N4CCN(c5ccccn5)CC4)cc23)c1 returned Rtt109 HAT inh 51*, PglD DTNB 0, SR-BI DiI-HDL act 9, Glyco luc inh 2 and SR-BI HDL uptake -9.
For COc1ccc(NC(=O)N(C)C[C@@H]2OCCCC[C@H](C)Oc3ccc(NC(=O)CCC(F)(F)F)cc3C(=O)N([C@H](C)CO)C[C@H]2C)cc1 the results were HIV Env fusion -14[16.7 µM] and PglD DTNB 1.
C[C@@H](NC(=O)C[C@H]1C[C@@H]2c3cc(NC(=O)NC4CCCC4)ccc3O[C@@H]2[C@H](CO)O1)c1ccccc1 was read as HIV Env fusion -26[16.7 µM] and PglD DTNB 2.
`CN(c1ncnc(N)c1[N+](=O)[O-])C1CCS(=O)(=O)C1` (stereo not given) gave Rtt109 HAT inh 5, HIV Env fusion 59*, PglD DTNB -1, SR-BI DiI-HDL act 10, Glyco luc inh -10 and SR-BI HDL uptake -10.
`NC(=S)NN=C(c1ccccc1)c1ccccc1` gave Rtt109 HAT inh -3, HIV Env fusion -6, PglD DTNB -4, SR-BI DiI-HDL act -36, Glyco luc inh 0 and SR-BI HDL uptake 36.
COc1ccccc1C(=O)NCCC(=O)NC1CCCC(C)C1C (stereo not given) was read as Rtt109 HAT inh -1, HIV Env fusion 58*, PglD DTNB -3, SR-BI DiI-HDL act 0, Glyco luc inh 2 and SR-BI HDL uptake 0.
CON(C)C(=O)/C=C/CCCCNC(=O)OC(C)(C)C was read as Rtt109 HAT inh -1, HIV Env fusion 4, PglD DTNB -1, SR-BI DiI-HDL act 63*, Glyco luc inh 4 and SR-BI HDL uptake -63.
O=C(Nc1ccccc1O)c1ccc(NS(=O)(=O)c2cccc3cccnc23)cc1 was read as Rtt109 HAT inh 4, HIV Env fusion -144, PglD DTNB -2, SR-BI DiI-HDL act -1, Glyco luc inh 83* and SR-BI HDL uptake 1.
Screening CC1CC(=O)NN=C1c1ccc(NCCO)c([N+](=O)[O-])c1 (stereo not given) returned Rtt109 HAT inh 9, HIV Env fusion 62*, PglD DTNB -2, SR-BI DiI-HDL act 47, Glyco luc inh 1 and SR-BI HDL uptake -47.
Screening CCCC(=O)Nc1ccc2c(c1)OC[C@@H](C)N(C(=O)c1ccncc1)C[C@H](C)[C@@H](OC)CN(C)C2=O returned HIV Env fusion 13[16.7 µM] and PglD DTNB 1.
For O=C(CSC1=NC2(CCCCC2)N=C1c1ccccc1)Nc1ccc2c(c1)OCCO2 the results were Rtt109 HAT inh 170*, HIV Env fusion 29, PglD DTNB -2, SR-BI DiI-HDL act -3, Glyco luc inh 1 and SR-BI HDL uptake 3.
O=C(CCCn1c(=O)c2cccn2c2cccnc21)NCCc1ccc(Cl)cc1 was read as Rtt109 HAT inh -1, HIV Env fusion 1, PglD DTNB -5, SR-BI DiI-HDL act -79, Glyco luc inh -1 and SR-BI HDL uptake 79*.
`COc1ccc(CN(C)C[C@@H]2OCCCC[C@H](C)Oc3ccc(NC(=O)CCC(F)(F)F)cc3C(=O)N([C@@H](C)CO)C[C@H]2C)cc1` gave HIV Env fusion 7[16.7 µM] and PglD DTNB 1.
